Experiments:
Leishmania amazonensis = experiment: Antileishmanial activity against Leishmania amazonensis MHOM/BR/75-josefa in mouse peritoneal macrophages at 80 ug/mL after 48 hrs relative to control; format: functional
Procedure, shortened: (§1)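 BALB/c peritoneal macrophages, 2 · 10⁵ cells per chamber in DMEM, held 2 h at 37 °C in 4% CO₂/air. They were then infected for 4 h with 8 · 10⁵ stationary-phase promastigotes in DMEM with 5% heat-inactivated FCS and antibiotics. After washing off free parasites, compound was added in quadruplicate for 48 h. Monolayers were methanol-fixed and Giemsa-stained, and amastigotes counted per 200 cells. Result is % growth inhibition versus untreated controls.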

[1] = (§2) Toxicity against BALB/c mouse macrophages assessed as cell viability; format: functional, Macrophage; parameters: concentration or dose not given beside the values
Leishmania donovani = experiment: Antileishmanial activity against Leishmania donovani LD-1/MHOM/SD/00-1S in mouse peritoneal macrophages at 80 ug/mL after 48 hrs relative to control; format: functional; procedure, shortened: as §1
[2] = Toxicity against BALB/c mouse macrophages assessed as disrupted cells; format: functional, Macrophage
Macrophage = experiment: as §2; format: functional; parameters: concentration or dose not given beside the values

With `CC(C(=O)c1ccccc1)[S+]([O-])c1ccc(Cl)cc1` (configuration not stated) the inhibition at 80 µg/mL (Leishmania amazonensis) was 20.7%, the Activity [1] was greater than 80% and the inhibition at 80 µg/mL (Leishmania donovani) was 0%.
`C/C=C/c1ccc(OC(C)C(=O)c2ccc(OC)c(OC)c2)c(OC)c1` (configuration not stated) gave an inhibition at 80 µg/mL (Leishmania amazonensis) of 34.2%, an Activity [1] greater than 80% and an inhibition at 80 µg/mL (Leishmania donovani) of 50%.
With `COc1ccc(C(=O)COc2ccc(Cl)cc2)cc1OC` the inhibition at 80 µg/mL (Leishmania amazonensis) was 17.7%, the Activity [1] was greater than 80% and the inhibition at 80 µg/mL (Leishmania donovani) was 0%.
Work on `CC(C(=O)c1ccccc1)S(=O)(=O)c1ccc(Cl)cc1` (configuration not stated) yielded an inhibition at 80 µg/mL (Leishmania amazonensis) of 0%, an Activity [1] greater than 80% and an inhibition at 80 µg/mL (Leishmania donovani) of 0%.
With `O=C(CSc1ccc(Cl)cc1)c1ccccc1` the inhibition at 80 µg/mL (Leishmania amazonensis) was 38.8%, the Activity [1] was greater than 80% and the inhibition at 80 µg/mL (Leishmania donovani) was 37.2%.
With `O=C(COc1ccccc1)c1ccccc1` the inhibition at 80 µg/mL (Leishmania amazonensis) was 44%, the Activity [1] was greater than 80% and the inhibition at 80 µg/mL (Leishmania donovani) was 40%.
For `COc1ccc([C@@H](O)[C@H](C)Sc2ccc(C)cc2)cc1OC` (relative stereo), the inhibition at 80 µg/mL (Leishmania amazonensis) was 40.6%, the Activity [1] was greater than 80% and the inhibition at 80 µg/mL (Leishmania donovani) was 0%.
In the case of `O=C(CSc1ccc(Cl)cc1)c1ccc(Cl)cc1`, the inhibition at 80 µg/mL (Leishmania amazonensis) is reported as 50.5%, the Activity [1] is reported as greater than 80% and the inhibition at 80 µg/mL (Leishmania donovani) is reported as 0%.
For `COc1ccc(C(=O)C(C)Sc2ccc(N)cc2)cc1OC` (configuration not stated), the Activity [2] was greater than 80%.
Molecule `COc1ccc(C(=O)C(C)Sc2ccccc2)cc1OC` (configuration not stated) has an Activity [2] greater than 80%.
In the case of `Cc1ccc(SC(C)C(=O)c2ccccc2)cc1` (configuration not stated), the Activity [2] is reported as greater than 80%.
With `C[C@H](Sc1ccc(Cl)cc1)[C@H](O)c1ccccc1` (relative stereo) the inhibition at 80 µg/mL (Leishmania amazonensis) was 50.6%, the Activity [1] was greater than 80% and the inhibition at 80 µg/mL (Leishmania donovani) was 45.2%.
Work on `CC(Sc1ccc(Cl)cc1)C(=O)c1ccccc1` (configuration not stated) yielded an inhibition at 80 µg/mL (Leishmania amazonensis) of 100%, an Activity [1] greater than 80% and an inhibition at 80 µg/mL (Leishmania donovani) of 94.1%.
MEGLUMINE ANTIMONATE showed an inhibition (Leishmania amazonensis) of 28.2%, an Activity (Macrophage) greater than 80% and an inhibition (Leishmania donovani) of 26%.
Molecule `COc1ccc(C(=O)C(C)Sc2ccc(Cl)cc2)cc1OC` (configuration not stated) has an inhibition at 80 µg/mL (Leishmania amazonensis) of 63.3%, an Activity [1] greater than 80% and an inhibition at 80 µg/mL (Leishmania donovani) of 22%.
In the case of `COc1ccc(C(=O)C(C)S(=O)(=O)c2ccc(C)cc2)cc1OC` (configuration not stated), the inhibition at 80 µg/mL (Leishmania amazonensis) is reported as 7%, the Activity [1] is reported as greater than 80% and the inhibition at 80 µg/mL (Leishmania donovani) is reported as 0%.
`COc1ccc(C(=O)C(C)Oc2c(OC)cccc2OC)cc1OC` (configuration not stated) showed an inhibition at 80 µg/mL (Leishmania amazonensis) of 37.9%, an Activity [1] greater than 80% and an inhibition at 80 µg/mL (Leishmania donovani) of 49.9%.
With `CC(Sc1ccccc1)C(=O)c1ccccc1` (configuration not stated) the inhibition at 80 µg/mL (Leishmania amazonensis) was 78.1%, the Activity [1] was greater than 80% and the inhibition at 80 µg/mL (Leishmania donovani) was 70.2%.
Molecule `COc1ccc([C@@H](O)[C@H](C)Sc2ccc(Cl)cc2)cc1OC` (relative stereo) has an inhibition at 80 µg/mL (Leishmania amazonensis) of 36.1%, an Activity [1] greater than 80% and an inhibition at 80 µg/mL (Leishmania donovani) of 0%.
In the case of `CC(=O)O[C@H](c1ccccc1)[C@H](C)Sc1ccc(Cl)cc1` (relative stereo), the inhibition at 80 µg/mL (Leishmania amazonensis) is reported as 0%, the Activity [1] is reported as greater than 80% and the inhibition at 80 µg/mL (Leishmania donovani) is reported as 0%.
`CC(Sc1ccc(N)cc1)C(=O)c1ccccc1` (configuration not stated) gave an inhibition at 80 µg/mL (Leishmania amazonensis) of 0%, an Activity [1] greater than 80% and an inhibition at 80 µg/mL (Leishmania donovani) of 28.8%.
In the case of `CSc1ccccc1OCC(=O)c1ccc(Cl)cc1`, the inhibition at 80 µg/mL (Leishmania amazonensis) is reported as 8.8%, the Activity [1] is reported as greater than 80% and the inhibition at 80 µg/mL (Leishmania donovani) is reported as 5.8%.
`COc1ccc(C(=O)C(C)Sc2ccc(C)cc2)cc1OC` (configuration not stated) gave an inhibition at 80 µg/mL (Leishmania amazonensis) of 100% and an inhibition at 80 µg/mL (Leishmania donovani) of 100%.
